{"data": "Measured values gathered from unrelated publications", "target": "Dual specificity protein kinase CLK1 (CLK1, Homo sapiens, UniProt P49759)", "note": "Lines come from different studies, so protocols differ."}
{"SMILES": "COc1cc(Cl)c(C(=O)N[C@@H](CN[C@H]2CC[C@@H](N)CC2)Cc2ccc(C#N)cc2)cc1-c1ccc(CN[C@H](C)c2ccc(C)cc2)o1", "observed": "enzyme activity", "action": "inhibitor", "concentration": "1 µM", "quantity": "remaining activity", "result": "91%"}
{"SMILES": "O=C(O)c1cc(-c2ccc(C3CCNCC3)cc2)c2ccc(-c3ccc(C(F)(F)F)cc3)cc2c1", "observed": "cell-free assay", "method": "competition with immobilised ligand", "concentration": "1 µM", "quantity": "remaining binding", "result": "100%"}
{"SMILES": "Cn1cnc(Br)c1C1=CN(c2ncnc3[nH]cnc23)CCS1", "observed": "enzyme activity", "action": "inhibitor", "method": "radiometric", "concentration": "2 µM", "quantity": "inhibition", "result": "96.1%"}
{"SMILES": "Cc1nc(Cc2cccc(C(F)(F)F)c2)sc1-c1ccc(C(N)=O)nc1", "observed": "cell-free assay", "method": "competition with immobilised ligand", "concentration": "1 µM", "quantity": "remaining binding", "result": "83%"}
{"SMILES": "CC(C)(O)[C@H]1CC[C@H](Nc2ccc3ncc(-c4cccc(C(F)(F)F)c4)n3n2)CC1", "observed": "enzyme activity", "action": "inhibitor", "concentration": "1 µM", "quantity": "remaining activity", "result": "8.45%"}
{"SMILES": "CN1CC(Oc2cnc(C#N)cc2-c2ccn3nc(NC(=O)C4CC4)cc3c2)C1", "observed": "enzyme activity", "action": "inhibitor", "concentration": "1 µM", "quantity": "inhibition", "result": "-3%"}
{"SMILES": "COc1cc(-c2cc(-c3ccc(N4CCNCC4)cc3)cnc2C)cc(OC)c1OC", "observed": "enzyme activity", "action": "inhibitor", "concentration": "1 µM", "quantity": "inhibition", "result": "1%"}
{"SMILES": "O=C1NC(=O)c2cc(Nc3ccc(F)cc3)c(Nc3ccc(F)cc3)cc21", "observed": "cell-free assay", "concentration": "0.5 µM", "quantity": "remaining signal", "result": "102%"}
{"SMILES": "Cc1ccc(C(=O)Nc2ccc(CN3CCN(C)CC3)c(C(F)(F)F)c2)cc1C#Cc1cnc2cccnn12", "observed": "enzyme activity", "action": "inhibitor", "concentration": "23.5 nM", "quantity": "remaining activity", "result": "38%"}
{"SMILES": "O=C(NCc1ncc(C(F)(F)F)cc1Cl)c1ccc2c(c1)C1(CCS(=O)(=O)CC1)[C@H](C1CC1)N2S(=O)(=O)c1ccc(F)cc1", "observed": "cell-free assay", "method": "competition with immobilised ligand", "concentration": "1 µM", "quantity": "remaining binding", "result": "100%"}
{"SMILES": "Cc1ccc(NC(=O)c2ccc(C)c(C(F)(F)F)c2)cc1C#Cc1nn(C2CCC(O)CC2)c2ncnc(N)c12 (stereo not shown)", "observed": "cell-free assay", "concentration": "10 µM", "quantity": "remaining signal", "result": "64%"}
{"SMILES": "O=C(O)[C@H]1[C@H](Cn2nnc3ccccc3c2=O)CC[C@@H]1C(=O)c1ccc(OCCC2CCOCC2)cc1", "observed": "cell-free assay", "method": "competition with immobilised ligand", "concentration": "1 µM", "quantity": "remaining binding", "result": "98%"}
{"SMILES": "CC(C)(C)c1nc(-c2cccc(NS(=O)(=O)c3c(F)cccc3F)c2F)c(-c2ccnc(N)n2)s1", "observed": "enzyme activity", "action": "inhibitor", "method": "radiometric", "concentration": "1 µM", "quantity": "remaining activity", "result": "89%"}
{"SMILES": "CC(=O)N1CCC(c2ccc(C(=O)NC(=N)N)cc2C(F)(F)F)CC1", "observed": "cell-free assay", "method": "competition with immobilised ligand", "concentration": "1 µM", "quantity": "remaining binding", "result": "100%"}
{"SMILES": "O=C1Nc2ccc(Cl)cc2C1=Cc1cc(Cl)c(O)c(Cl)c1", "observed": "cell-free assay", "concentration": "0.5 µM", "quantity": "remaining signal", "result": "85%"}
{"SMILES": "CNCc1ccccc1-c1csc([C@H](C)Nc2nc(C)nc3cc(OC)c(OC)cc23)c1", "observed": "cell-free assay", "method": "competition with immobilised ligand", "concentration": "1 µM", "quantity": "remaining binding", "result": "95%"}
{"SMILES": "C[S+]([O-])c1ccc(-c2nc(-c3ccncc3)c(-c3ccc(F)cc3)[nH]2)cc1 (stereo not shown)", "observed": "cell-free assay", "concentration": "0.5 µM", "quantity": "remaining signal", "result": "101%"}
{"SMILES": "COc1cc2ncnc(Nc3ccc(Oc4ccccc4)cc3C)c2cc1OC", "observed": "enzyme activity", "action": "inhibitor", "concentration": "1 µM", "quantity": "inhibition", "result": "3%"}
{"SMILES": "O=C(Nc1cnn(-c2csc(C(=O)NC3COC3)c2)c1)Nc1ccccc1Cl", "observed": "enzyme activity", "action": "inhibitor", "concentration": "5 µM", "quantity": "remaining activity", "result": "81%"}
{"SMILES": "CCCS(=O)(=O)Nc1ccc(F)c(C(=O)c2c[nH]c3ncc(-c4ccc(Cl)cc4)cc23)c1F", "observed": "enzyme activity", "action": "inhibitor", "concentration": "1 µM", "quantity": "inhibition", "result": "< 10%"}
{"SMILES": "C#Cc1cccc(Nc2ncnc3cc(OCCOC)c(OCCOC)cc23)c1", "observed": "cell-free assay", "concentration": "0.5 µM", "quantity": "remaining signal", "result": "107%"}
{"SMILES": "CNC(=O)c1ccc(Nc2ncc(C(F)(F)F)c(NCc3nccnc3N(C)S(C)(=O)=O)n2)cc1", "observed": "cell-free assay", "method": "competition with immobilised ligand", "concentration": "0.1 µM", "quantity": "remaining binding", "result": "23%"}
